In ChEMBL document CHEMBL3102843, “Synthesis and antifungal activity of substituted 2,4,6-pyrimidinetrione carbaldehyde hydrazones” (Bioorg Med Chem, 2014):
Values after ≈ are worked out from the molar mass of the structure shown. Active and inactive are the calls of the source. Unless noted, no cut-off for these calls is given here.

What was measured:
[1] = test system: Nakaseomyces glabratus; assay: Antifungal activity against Candida glabrata ATCC 48435 at 125 ug/ml after 48 to 72 hrs by broth microdilution method; assay type: functional, organism-based
Procedure, shortened: (§1)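 Broth microdilution per NCCLS. Inocula come from 5–7 colonies on YM agar, suspended in sterile water and adjusted to 0.5 McFarland at 530 nm (stock 1×10⁶–5×10⁶ cells/mL), then diluted 1:50 in HEPES-buffered RPMI 1640. Compounds in DMSO (final ≤1%) are added as a 10-fold dilution into the suspension. Plates run 48–72 h at 35 °C, humid. Growth is scored visually; the endpoint is ≥80% reduction versus drug-free wells.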

[2] = test system: Candida albicans; assay: Antifungal activity against Candida albicans ATCC 10231 at 125 ug/ml after 48 to 72 hrs by broth microdilution method; assay type: functional, organism-based; procedure, shortened: as §1
[3] = test system: HepG2; assay: Cytotoxicity against human HepG2 cells assessed as cell viability at 2 to 200 ug/ml after 24 hrs by MTT assay; assay type: cell-based; conditions: hepg2, 24 h
Procedure, shortened: (§2)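 MTT (tetrazolium) assay in Vero and HepG2 cells. Cells were pre-grown 24 h at 37 °C/5% CO₂ in DMEM with 10% FBS. Compounds diluted in media at the fungal MIC and at 5×, 10× and 100× MIC, then exposed 24 h. Dye was added for 1–4 h, then stop solution for 1 h at RT; A570 read. Viability was taken as % of 1% DMSO no-drug wells, with 0.1% saponin as death control. Triplicate, mean ± SD.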

[4] = test system: Candida albicans; assay: Antifungal activity against Candida albicans ATCC 10231 after 48 to 72 hrs by broth microdilution method; assay type: functional
Procedure, shortened: (§3)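 Broth microdilution per NCCLS. Organisms were subcultured on Sabouraud agar. Inoculum was 5–7 colonies from YM agar in sterile water, adjusted to 0.5 McFarland at 530 nm (1–5×10⁶ cells/mL stock), held 30 min at RT, then diluted 1:50 in HEPES-buffered RPMI 1640. DMSO stocks were twofold-diluted, with final DMSO ≤1%. Plates ran 48–72 h at 35 °C, humid. MIC is the lowest concentration giving ≥80% growth reduction vs drug-free wells, scored visually. Fluconazole or amphotericin B ran as drug control.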

[5] = Cytotoxicity against african green monkey Vero cells assessed as cell viability at 10 times MIC80 for fungus after 24 hrs by MTT assay; assay type: cell-based; conditions: chlorocebus sabaeus, read-out: Activity; procedure, shortened: as §2
[6] = test system: Nakaseomyces glabratus; assay: Antifungal activity against Candida glabrata ATCC 48435 after 48 to 72 hrs by broth microdilution method; assay type: functional; procedure, shortened: as §3
[7] = test system: Candida albicans; assay: Antifungal activity against Candida albicans ATCC 10231 at 62 ug/ml after 48 to 72 hrs by broth microdilution method; assay type: functional
[8] = Cytotoxicity against african green monkey Vero cells assessed as cell viability at 2 to 200 ug/ml after 24 hrs by MTT assay; assay type: cell-based; conditions: chlorocebus sabaeus, read-out: Activity; procedure, shortened: as §2

Structure (SMILES)	Activity [1]	Activity [2]	MIC80 [4]	MIC80 [6]	other results
O=C1NC(=O)C(CCCc2ccccc2)C(=O)N1	inactive	inactive	–	–	–
CN1C(=O)C(/C=N/Nc2ccccc2)C(=O)N(C)C1=O	–	–	4 µg/mL (≈ 14.6 µM)	2 µg/mL (≈ 7.29 µM)	Activity [3]: Toxic; viability at 24 h [5]: 80%
CN1C(=O)C(C(=O)c2ccc([N+](=O)[O-])cc2)C(=O)N(C)C1=O	inactive	inactive	–	–	–
O=C1NC(=O)C(CC2CCC(O)CC2)C(=O)N1 (stereo not drawn)	inactive	inactive	–	–	–
O=C1NC(=O)C(C(=O)c2ccc(O)cc2)C(=O)N1	inactive	inactive	–	–	–
CN(C)c1ccc(CC2(CCCc3ccccc3)C(=O)NC(=O)NC2=O)cc1	inactive	inactive	–	–	–
COc1ccc(C(=O)N/N=C/C2C(=O)N(C)C(=O)N(C)C2=O)cc1	–	–	62 µg/mL (≈ 187 µM)	31 µg/mL (≈ 93.3 µM)	inhibition at 62 µg/mL [7]: < 50%
CC(=O)C1C(=O)NC(=O)NC1=O	inactive	inactive	–	–	–
CN(C)c1ccc(CC2(Cc3ccc(N(C)C)cc3)C(=O)NC(=O)NC2=O)cc1	inactive	inactive	–	–	–
C/C(=N\Nc1ccc([N+](=O)[O-])cc1)C1C(=O)NC(=O)NC1=O	–	–	2 µg/mL (≈ 6.55 µM)	2 µg/mL (≈ 6.55 µM)	Activity [3]: Toxic; viability at 24 h [8]: 35%
O=C1NC(=O)N(c2ccccc2)C(=O)C1CC1CCC(O)CC1 (stereo not drawn)	inactive	inactive	–	–	–
O=C1NC(=O)C(C2CCCCC2)C(=O)N1	inactive	inactive	–	–	–
O=C1NC(=O)C(C(=O)c2ccc([N+](=O)[O-])cc2)C(=O)N1	inactive	inactive	–	–	–
CN1C(=O)C(/C=N/NC(=O)c2ccc([N+](=O)[O-])cc2)C(=O)N(C)C1=O	–	–	62 µg/mL (≈ 179 µM)	125 µg/mL (≈ 360 µM)	inhibition at 62 µg/mL [7]: < 50%
CN1C(=O)NC(=O)C(C(=O)c2ccccc2)C1=O (stereo not drawn)	inactive	inactive	–	–	–
O=C1NC(=O)C(C(=O)c2ccccc2)C(=O)N1	inactive	inactive	–	–	–
CN1C(=O)C(C(=O)c2cc([N+](=O)[O-])cc([N+](=O)[O-])c2)C(=O)N(C)C1=O	inactive	inactive	–	–	–
O=C1NC(=O)C(CCCC2CCCCC2)C(=O)N1	inactive	inactive	–	–	–
COc1ccc(C(=O)C2C(=O)NC(=O)NC2=O)cc1	inactive	inactive	–	–	–
CN1C(=O)C(CCCc2ccccc2)C(=O)N(C)C1=O	inactive	inactive	–	–	–
O=C1NC(=O)C(Cc2ccccc2)(Cc2ccccc2)C(=O)N1	inactive	inactive	–	–	–
CN1C(=O)NC(=O)C(C=O)C1=O (stereo not drawn)	inactive	inactive	–	–	–
CN1C(=O)C(C(=O)c2ccc(O)cc2)C(=O)N(C)C1=O	inactive	inactive	–	–	–

Structure (SMILES)	Activity [1]	Activity [2]	MIC80 [4]	MIC80 [6]	other results
CCCCN1C(=O)NC(=O)C(C(=O)c2ccc(O)cc2)C1=O (stereo not drawn)	inactive	inactive	–	–	–
O=C1NC(=O)N(c2ccccc2)C(=O)C1C(=O)c1ccc(O)cc1 (stereo not drawn)	inactive	inactive	–	–	–
CN1C(=O)C(/C=N/Nc2ccc([N+](=O)[O-])cc2)C(=O)N(C)C1=O	–	–	2 µg/mL (≈ 6.26 µM)	2 µg/mL (≈ 6.26 µM)	Activity [3]: Toxic; viability at 24 h [5]: 80%
O=C1NC(=O)C(C(=O)c2cccc([N+](=O)[O-])c2)C(=O)N1	inactive	inactive	–	–	–
CN1C(=O)C(C(=O)c2ccccc2)C(=O)N(C)C1=O	inactive	inactive	–	–	–
O=CC1C(=O)NC(=O)NC1=O	inactive	inactive	–	–	–
CN1C(=O)C(C(=O)c2cccnc2)C(=O)N(C)C1=O	inactive	inactive	–	–	–
CCCCN1C(=O)NC(=O)C(/C(=N/Nc2ccc([N+](=O)[O-])cc2[N+](=O)[O-])c2ccccc2)C1=O (stereo not drawn)	–	–	inactive	inactive	–
O=C1NC(=O)C(C(=NNc2ccc(C(=O)O)cc2)C2C(=O)NC(=O)NC2=O)C(=O)N1	–	–	inactive	125 µg/mL (≈ 300 µM)	–
COc1ccc(/N=C/C2C(=O)NC(=O)NC2=O)cc1	–	–	inactive	inactive	–
COC(=O)N/N=C(\C)C1C(=O)N(C)C(=O)N(C)C1=O	–	–	inactive	inactive	–
CN/N=C/C1C(=O)N(C)C(=O)N(C)C1=O	–	–	62 µg/mL (≈ 292 µM)	125 µg/mL (≈ 589 µM)	inhibition at 62 µg/mL [7]: < 50%
O=C1NC(=O)C(=Cc2ccccc2)C(=O)N1	–	–	inactive	inactive	–
CC(C)C1C(=O)NC(=O)N(c2ccccc2)C1=O (stereo not drawn)	inactive	inactive	–	–	–
CN1C(=O)C(/C=N/c2ccc(-c3ccccc3)cc2)C(=O)N(C)C1=O	–	–	inactive	inactive	–
O=C1NC(=O)C(/C(=N/Nc2ccc([N+](=O)[O-])cc2[N+](=O)[O-])c2ccccc2)C(=O)N1	–	–	inactive	inactive	–
CN1C(=O)C(C(=O)c2cccc([N+](=O)[O-])c2)C(=O)N(C)C1=O	inactive	inactive	–	–	–
C/C(=N\c1ccccc1)C1C(=O)NC(=O)NC1=O	–	–	inactive	inactive	–
O=C1NC(=O)C(C(=O)c2cc([N+](=O)[O-])cc([N+](=O)[O-])c2)C(=O)N1	inactive	inactive	–	–	–
O=C1NC(=O)C(/C=N/c2ccc(O)cc2)C(=O)N1	–	–	inactive	inactive	–
COc1ccc(C=C2C(=O)N(C)C(=O)N(C)C2=O)cc1	–	–	inactive	inactive	–
O=C1NC(=O)C(Cc2ccc(O)cc2)C(=O)N1	inactive	inactive	–	–	–
Cc1ccc(S(=O)(=O)N/N=C/C2C(=O)N(C)C(=O)N(C)C2=O)cc1	–	–	inactive	inactive	–

Structure (SMILES)	Activity [1]	Activity [2]	MIC80 [4]	MIC80 [6]	other results
COc1ccc(C(=O)C2C(=O)N(C)C(=O)N(C)C2=O)cc1	inactive	inactive	–	–	–
O=C1NC(=O)C(=C/C=C/c2ccccc2)C(=O)N1	–	–	62 µg/mL (≈ 256 µM)	inactive	–
CCCCCCCC1C(=O)NC(=O)NC1=O	inactive	inactive	–	–	–
CN1C(=O)C(/C=N/NS(=O)(=O)c2ccccc2)C(=O)N(C)C1=O	–	–	inactive	inactive	–
O=C1NC(=O)C(/C=N/Nc2ccc([N+](=O)[O-])cc2[N+](=O)[O-])C(=O)N1	–	–	inactive	125 µg/mL (≈ 372 µM)	–
CN1C(=O)C(/C=N/c2nnc[nH]2)C(=O)N(C)C1=O	–	–	inactive	inactive	–
CC(=O)C1C(=O)NC(=O)N(c2ccccc2)C1=O (stereo not drawn)	inactive	inactive	–	–	–
O=C1NC(=O)N(c2ccccc2)C(=O)/C1=C\c1ccc(O)cc1	–	–	inactive	inactive	–
O=C1NC(=O)C(=Cc2ccc3ccccc3c2)C(=O)N1	–	–	125 µg/mL (≈ 469 µM)	inactive	–
O=C1NC(=O)C(=Cc2cccc3ccccc23)C(=O)N1	–	–	125 µg/mL (≈ 469 µM)	inactive	–
COc1cc(OC)c(C=C2C(=O)N(C)C(=O)N(C)C2=O)c(OC)c1	–	–	inactive	inactive	–
CN1C(=O)C(=C/C=C/c2ccccc2)C(=O)N(C)C1=O	–	–	62 µg/mL (≈ 229 µM)	125 µg/mL (≈ 462 µM)	–
COc1ccc(/C(=N\CCCCCC(=O)O)C2C(=O)NC(=O)NC2=O)cc1	–	–	inactive	inactive	–
CCCCN1C(=O)NC(=O)C(C(=O)c2ccc(OC)cc2)C1=O (stereo not drawn)	inactive	inactive	–	–	–
COc1ccc(/N=C/C2C(=O)N(C)C(=O)N(C)C2=O)cc1	–	–	inactive	inactive	–
O=C1NC(=O)C(Cc2ccc3ccccc3c2)C(=O)N1	inactive	inactive	–	–	–
O=C1NC(=O)C(/C=N/c2ccc(-c3ccccc3)cc2)C(=O)N1	–	–	inactive	inactive	–
COc1ccc(C=C2C(=O)N(C)C(=O)N(C)C2=O)c(OC)c1OC	–	–	inactive	inactive	–
CN1C(=O)C(/C=N/N)C(=O)N(C)C1=O	–	–	125 µg/mL (≈ 631 µM)	16 µg/mL (≈ 80.7 µM)	–
C/C(=N\Nc1ccc([N+](=O)[O-])cc1[N+](=O)[O-])C1C(=O)N(C)C(=O)N(C)C1=O	–	–	inactive	inactive	–
O=C1NC(=O)C(/C=N/c2cccc(O)c2)C(=O)N1	–	–	inactive	inactive	–
